Assay results reported in ChEMBL document CHEMBL1156597, “Structure-activity relationship of kahalalide F synthetic analogues” (J Med Chem, 2008).

Assays:
[1] = Cytotoxicity against human HeLa-APL cells after 48 hrs by SRB assay; assay type: functional
How it was run: (§1)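 Cells grown in RPMI 1640 with 10% FBS and penicillin/streptomycin at 37 °C and 5% CO₂, trypsinized, then seeded at 5 × 10³/well. After 18 h drug-free attachment, samples in DMSO/EtOH/PBS (0.5:0.5:99) were added for 48 h continuous exposure. Cells were fixed with cold TCA (1 h, 4 °C) and stained with SRB (10 min). Tris-solubilized stain read at 490 nm. Triplicate wells, mean ± SD; GI₅₀ derived.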

SK-MEL-28 = assay: Cytotoxicity against human SK-MEL-28 cells after 48 hrs by SRB assay; assay type: functional, cell-based; conditions: Homo sapiens, SK-MEL-28, 48 h; for GI50: read-out: GI50; for CC50: read-out: LC50 (the source's name); how it was run: as §1
[2] = Cytotoxicity against human IGROV-ET cells after 48 hrs by SRB assay; assay type: functional; conditions: for CC50: read-out: LC50 (the source's name); how it was run: as §1
HeLa = assay: Cytotoxicity against human HeLa cells after 48 hrs by SRB assay; assay type: functional; conditions: for CC50: read-out: LC50 (the source's name); how it was run: as §1
A549 = assay: Cytotoxicity against human A549 cells after 48 hrs by SRB assay; assay type: functional, cell-based; conditions: Homo sapiens, A549, 48 h; for GI50: read-out: GI50; how it was run: as §1
PANC-1 = assay: Cytotoxicity against human PANC1 cells after 48 hrs by SRB assay; assay type: functional; conditions: PANC-1, 48 h; for CC50: read-out: LC50 (the source's name); how it was run: as §1
LoVo [3] = assay: Cytotoxicity against human doxorubicin resistant LoVo cells after 48 hrs by SRB assay; assay type: functional; conditions: for CC50: read-out: LC50 (the source's name); how it was run: as §1
HT-29 = assay: Cytotoxicity against human HT29 cells after 48 hrs by SRB assay; assay type: functional, cell-based; conditions: Homo sapiens, HT-29, 48 h; for CC50: read-out: LC50 (the source's name); how it was run: as §1
SK-BR-3 = assay: Cytotoxicity against human SKBR3 cells after 48 hrs by SRB assay; assay type: functional; conditions: SK-BR-3, 48 h; how it was run: as §1
K562 = assay: Cytotoxicity against human K562 cells after 48 hrs by SRB assay; assay type: functional; conditions: K562, 48 h; for CC50: read-out: LC50 (the source's name); how it was run: as §1
[4] = Cytotoxicity against human IGROV cells after 48 hrs by SRB assay; assay type: functional; conditions: for CC50: read-out: LC50 (the source's name); how it was run: as §1
LoVo [5] = assay: Cytotoxicity against human LoVo cells after 48 hrs by SRB assay; assay type: functional; conditions: for CC50: read-out: LC50 (the source's name)
DU-145 = assay: Cytotoxicity against human DU145 cells after 48 hrs by SRB assay; assay type: functional, cell-based; conditions: Homo sapiens, DU-145, 48 h; for CC50: read-out: LC50 (the source's name); how it was run: as §1

Compound | LC50 (concentration giving 50% net cell kill) [1] | CC50 (SK-MEL-28) | GI50 ([2]; read-out: GI50) | CC50 [2] | CC50 (HeLa) | LC50 (A549) | GI50 (PANC-1) | TGI (PANC-1) | CC50 (PANC-1) | CC50 (LoVo [3]) | GI50 (HT-29) | TGI (HT-29) | CC50 (HT-29) | CC50 (K562) | CC50 [4] | GI50 (LoVo [5]) | TGI (LoVo [5]) | CC50 (LoVo [5]) | GI50 (DU-145; read-out: GI50) | CC50 (DU-145) | further results
C/C=C1\NC(=O)[C@H](Cc2ccccc2)NC(=O)[C@@H](C(C)C)NC(=O)[C@@H]([C@H](C)CC)NC(=O)[C@H](NC(=O)[C@H](NC(=O)[C@H](CCCN)NC(=O)[C@H]2CCCN2C(=O)[C@H](NC(=O)[C@@H](NC(=O)[C@H](CCC(N)=O)NC(=O)[C@H](NC(=O)CCCC(C)C)C(C)C)C(C)C)C(C)C)[C@H](C)CC)[C@H](C)OC(=O)[C@H](C(C)C)NC1=O | 955 nM | 1170 nM | 477 nM | 561 nM | 946 nM | 1140 nM | 1740 nM | 1740 nM | 1740 nM | 348 nM | 448 nM | 455 nM | 436 nM | 1900 nM | 456 nM | 258 nM | 325 nM | 357 nM | 913 nM | 913 nM | TGI (SK-MEL-28): 1170 nM; GI50 (SK-MEL-28): 1170 nM; GI50 [2]: 575 nM; TGI (A549): 1140 nM; GI50 (A549): 1140 nM; TGI (SK-BR-3): 173 nM; GI50 (SK-BR-3; read-out: GI50): 151 nM; CC50 (SK-BR-3; read-out: LC50 (the source's name)): 300 nM; GI50 (K562): 1900 nM; TGI (K562): 1900 nM; GI50 [4]: 406 nM; GI50 ([4]; read-out: GI50): 357 nM; GI50 (DU-145): 913 nM
C/C=C1\NC(=O)[C@H](Cc2ccccc2)NC(=O)[C@@H](C(C)C)NC(=O)[C@@H]([C@H](C)CC)NC(=O)[C@H](NC(=O)[C@H](NC(=O)[C@H](CCCN)NC(=O)[C@H]2CCCN2C(=O)[C@H](NC(=O)[C@@H](NC(=O)[C@@H](NC(=O)CNC(=O)CCCC(C)C)[C@@H](C)O)C(C)C)C(C)C)[C@H](C)CC)[C@H](C)OC(=O)[C@H](C(C)C)NC1=O | 1890 nM | 2040 nM | – | 1200 nM | 1650 nM | 1890 nM | 499 nM | 1250 nM | 2110 nM | 5200 nM | 10900 nM | 9540 nM | 5410 nM | 4390 nM | 1430 nM | 8760 nM | 8900 nM | 5180 nM | – | 1750 nM | GI50 (HeLa): 672 nM; TGI (HeLa): 1320 nM; GI50 (LoVo [3]): 11100 nM; TGI (LoVo [3]): 9100 nM; GI50 (K562): 3850 nM; TGI (K562): 11400 nM
CC[C@@H]1NC(=O)[C@H](Cc2ccccc2)NC(=O)[C@@H](C(C)C)NC(=O)[C@@H]([C@H](C)CC)NC(=O)[C@H](NC(=O)[C@H](NC(=O)[C@H](CCCN)NC(=O)[C@H]2CCCN2C(=O)[C@H](NC(=O)[C@@H](NC(=O)[C@@H](NC(=O)[C@H](NC(=O)CCCC(C)C)C(C)C)[C@@H](C)O)C(C)C)C(C)C)[C@H](C)CC)[C@H](C)OC(=O)[C@H](C(C)C)NC1=O | 1840 nM | 1980 nM | 1640 nM | 1170 nM | 1600 nM | 1830 nM | 3090 nM | 4980 nM | 2830 nM | 2930 nM | 7350 nM | 9270 nM | 5250 nM | 4260 nM | 1390 nM | 3030 nM | 3860 nM | 4930 nM | 3050 nM | 1700 nM | TGI (SK-MEL-28): 3830 nM; GI50 (SK-MEL-28): 4480 nM; TGI [2]: 1430 nM; GI50 (LoVo [3]): 2720 nM; TGI (LoVo [3]): 2820 nM; TGI [4]: 2220 nM; GI50 ([4]; read-out: GI50): 2810 nM; TGI (DU-145): 3070 nM
C/C=C1\NC(=O)[C@H](Cc2ccccc2)NC(=O)[C@@H](C(C)C)NC(=O)[C@@H]([C@H](C)CC)NC(=O)[C@H](N)[C@H](C)OC(=O)[C@H](C(C)C)NC1=O | 3580 nM | 3870 nM | 4400 nM | 2280 nM | 3130 nM | 3580 nM | 4350 nM | 9720 nM | 5520 nM | 9860 nM | – | – | 10300 nM | 8320 nM | 2710 nM | 14900 nM | 16900 nM | 9830 nM | 5100 nM | 3310 nM | TGI [2]: 5580 nM; GI50 (HeLa): 740 nM; TGI (HeLa): 5420 nM; TGI (DU-145): 6000 nM
CC[C@@H](C)[C@@H](NC(=O)[C@H](CCCN)NC(=O)[C@H]1CCCN1C(=O)[C@H](NC(=O)[C@@H](NC(=O)[C@@H](NC(=O)[C@H](NC(=O)CCCC(C)C)C(C)C)[C@@H](C)O)C(C)C)C(C)C)C(=O)N[C@H]1C(=O)N[C@H]([C@H](C)CC)C(=O)N[C@H](C(C)C)C(=O)N[C@@H](Cc2ccccc2)C(=O)N[C@H](CC)C(=O)N[C@@H](C(C)C)C(=O)O[C@H]1C | 1840 nM | 1980 nM | – | 748 nM | 1600 nM | 1830 nM | 4090 nM | 4980 nM | 2830 nM | 2280 nM | 3660 nM | 3410 nM | 3210 nM | 2730 nM | 963 nM | 2630 nM | 2740 nM | 2830 nM | 3260 nM | 1700 nM | TGI (SK-MEL-28): 3360 nM; GI50 (SK-MEL-28): 3100 nM; TGI (A549): 3020 nM; GI50 (A549): 3230 nM; GI50 (LoVo [3]): 1760 nM; TGI (LoVo [3]): 2000 nM; TGI (DU-145): 3040 nM
C/C=C1\NC(=O)[C@H](Cc2ccccc2)NC(=O)[C@H](C(C)C)NC(=O)[C@@H]([C@H](C)CC)NC(=O)[C@H](NC(=O)[C@H](NC(=O)[C@H](CCCN)NC(=O)[C@H]2CCCN2C(=O)[C@H](NC(=O)[C@@H](NC(=O)[C@@H](NC(=O)[C@H](NC(=O)CCCC(C)C)C(C)C)[C@@H](C)O)C(C)C)C(C)C)[C@H](C)CC)[C@H](C)OC(=O)[C@H](C(C)C)NC1=O | 1840 nM | 1990 nM | 1220 nM | 1170 nM | 1610 nM | 1830 nM | 1680 nM | 4980 nM | 2830 nM | 5060 nM | – | – | 5260 nM | 4270 nM | 1390 nM | 5490 nM | 8660 nM | 5040 nM | – | 1700 nM | TGI [2]: 2860 nM
C/C=C1\NC(=O)[C@H](Cc2ccccc2)NC(=O)[C@@H](C(C)C)NC(=O)[C@@H]([C@H](C)CC)NC(=O)[C@H](NC(=O)[C@H](NC(=O)[C@H](CCCN)NC(=O)[C@H]2CCCN2C(=O)[C@H](NC(=O)[C@@H](NC(=O)[C@@H](NC(=O)[C@@H](C)NC(=O)CCCC(C)C)[C@@H](C)O)C(C)C)C(C)C)[C@H](C)CC)[C@H](C)OC(=O)[C@H](C(C)C)NC1=O | 1180 nM | 1470 nM | – | 714 nM | 963 nM | 1400 nM | 1660 nM | 1900 nM | 2180 nM | 1850 nM | 3030 nM | 3180 nM | 3340 nM | 3310 nM | 828 nM | 1980 nM | 2260 nM | 2220 nM | 1810 nM | 1200 nM | GI50 [1]: 1680 nM; TGI [1]: 1420 nM; TGI (SK-MEL-28): 1700 nM; GI50 (SK-MEL-28): 1990 nM; GI50 (HeLa): 1030 nM; TGI (HeLa): 998 nM; TGI (A549): 1430 nM; GI50 (A549): 1460 nM; GI50 (LoVo [3]): 800 nM; TGI (LoVo [3]): 1270 nM; TGI (DU-145): 1480 nM
C/C=C1\NC(=O)[C@H](Cc2ccccc2)NC(=O)[C@@H](C(C)C)NC(=O)[C@@H]([C@H](C)CC)NC(=O)[C@H](NC(=O)[C@H](NC(=O)[C@H](CCCN)NC(=O)[C@H]2CCCN2C(=O)[C@H](NC(=O)[C@@H](NC(=O)[C@@H](NC(=O)[C@H](N)C(C)C)[C@@H](C)O)C(C)C)C(C)C)[C@H](C)CC)[C@H](C)OC(=O)[C@H](C(C)C)NC1=O | 1990 nM | 4140 nM | 4010 nM | 1260 nM | 1740 nM | 1980 nM | 5490 nM | 5390 nM | 3060 nM | 5470 nM | – | – | 5680 nM | 4610 nM | 1500 nM | 9460 nM | 9360 nM | 5450 nM | – | 1840 nM | TGI [2]: 3100 nM
